Shown is part of a subset that was picked to be rich in hits.
TLR4 MyD88 comp: inhibitors of TLR4-MyD88 association in cells, primary screen, cell-based, HeLa CL3-4, BLA complementation, FRET ratio; HeLa CL3-4 TLR4/MyD88 BLA complementation; Toll-like receptor 4 (Homo sapiens) + Myeloid differentiation primary response protein …; inhibition, % at 8.4 µM; 200,000 tested, 0.18% active; in the data active = inhibition above about 25%;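 note: 0% = vehicle and 100% = reference inhibitor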
Target sequence (O00206 whole entry, looked up): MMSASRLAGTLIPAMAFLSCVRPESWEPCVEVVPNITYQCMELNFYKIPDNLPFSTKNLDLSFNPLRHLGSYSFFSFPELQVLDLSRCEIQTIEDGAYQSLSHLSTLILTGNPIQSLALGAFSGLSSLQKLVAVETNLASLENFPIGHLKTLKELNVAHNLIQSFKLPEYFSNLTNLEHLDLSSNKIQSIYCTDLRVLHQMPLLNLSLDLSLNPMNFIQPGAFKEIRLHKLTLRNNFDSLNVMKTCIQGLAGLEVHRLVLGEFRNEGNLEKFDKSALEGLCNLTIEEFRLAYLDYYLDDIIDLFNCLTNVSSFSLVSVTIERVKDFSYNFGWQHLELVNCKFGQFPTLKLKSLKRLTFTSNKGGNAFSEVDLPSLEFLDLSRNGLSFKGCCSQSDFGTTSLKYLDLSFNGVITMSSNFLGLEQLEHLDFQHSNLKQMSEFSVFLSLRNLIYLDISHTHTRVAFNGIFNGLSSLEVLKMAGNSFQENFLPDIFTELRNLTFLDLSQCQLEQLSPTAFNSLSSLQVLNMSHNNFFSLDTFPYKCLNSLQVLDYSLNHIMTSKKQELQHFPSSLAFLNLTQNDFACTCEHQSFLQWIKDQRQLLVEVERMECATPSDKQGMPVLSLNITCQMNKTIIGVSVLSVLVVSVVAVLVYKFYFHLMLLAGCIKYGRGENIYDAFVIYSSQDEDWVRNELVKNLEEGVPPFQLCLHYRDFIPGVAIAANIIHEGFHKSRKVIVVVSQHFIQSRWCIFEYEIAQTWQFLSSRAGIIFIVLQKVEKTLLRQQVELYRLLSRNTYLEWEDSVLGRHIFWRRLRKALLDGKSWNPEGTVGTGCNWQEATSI
Target sequence (Q99836 whole entry, looked up): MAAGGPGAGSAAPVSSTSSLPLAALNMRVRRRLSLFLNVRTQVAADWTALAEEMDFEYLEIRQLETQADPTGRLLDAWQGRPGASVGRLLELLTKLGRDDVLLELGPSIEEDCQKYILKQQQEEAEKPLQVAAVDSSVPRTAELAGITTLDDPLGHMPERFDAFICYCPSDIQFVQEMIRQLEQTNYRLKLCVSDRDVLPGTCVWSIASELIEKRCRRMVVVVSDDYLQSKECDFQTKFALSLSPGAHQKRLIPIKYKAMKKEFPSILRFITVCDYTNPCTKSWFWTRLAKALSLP
TLR9-MyD88 inh: inhibitors of TLR9-MyD88 association in cells, primary screen, cell-based, CHO, BLA complementation, fluorescence | Toll-like receptor 9 (Homo sapiens) + Myeloid differentiation primary response protein … | inhibition, % at 4.98 µM | 340,000 tested, 0.21% active | CCF4 FRET ratio;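 active = inhibition above the mean over all tested compounds plus 3 SD, cut at about 21% in these data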;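 note: 0% = DMSO only wells and 100% = clavulanate BLA inhibitor control wells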
CHOP inh: inhibitors of CHOP promoter induction, primary screen, cell-based, unfolded protein response, luciferase reporter | CHO-K1 CHOP-promoter luciferase, tunicamycin-induced, 15-18 h | inhibition, % at 10 µM | 220,000 tested, 3.8% active | AID 2732, 2010;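 active = compounds that reduced the stress-induced luciferase reporter signal by more than about 70% of percent inhibition, limit read from the data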;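 note: 0% = tunicamycin plus vehicle and 100% = wells without tunicamycin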
UPR CHOP act: activators of apoptotic CHOP UPR arm, primary screen, cell-based, CHO-CHOP luciferase reporter, luminescence, uHTS; activation, % at 10 µM; 330,000 tested, 0.34% active; UPR activation; percent of tunicamycin response over DMSO baseline; AID 449763, 2010;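 active = at 10 µM dose, activation of 40% or more, normalized to positive control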;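 note: 100% = tunicamycin at 10 µg/mL and 0% = DMSO alone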
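System: CHO-CHOP luciferase reporter cell line; amount: 500 cells/well; buffer or medium: F12 medium containing 10% fetal bovine serum; incubation: 6 h compound exposure at 37 °C after overnight seeding; measured by: luciferase luminescence after 10 min with Steady-Glo reagent; evaluation: % reporter activation, DMSO baseline versus tunicamycin full activation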
NOD2 RIPK2 PPI: NOD2-RIPK2 binding disruptors in cells, primary screen, fluorescence, CHO cells, BLA complementation; Receptor-interacting serine/threonine-protein kinase 2 (Homo sapiens), O43353; CCF4 ratio; inhibition, % at 4.98 µM; 360,000 tested, 0.38% active; AID 624267, 2012; in the data active = inhibition above about 21%;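 note: 0% = vehicle only and 100% = reference blocker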
UPR XBP1 act: activators of adaptive XBP1 UPR arm, primary screen, cell-based, CHO-XBP1 luciferase reporter, luminescence, uHTS; 330,000 tested, 0.33% active; activation, % at 20 µM; IRE1-XBP1 UPR activation; percent of tunicamycin response, DMSO as zero;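 active = versus positive control, 20 µM dose yields 30% or more activation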;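 note: 100% = tunicamycin at 10 µg/mL and 0% = DMSO only wells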
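Test system: CHO-XBP1 luciferase reporter cells | Buffer or medium: Serum-containing F12 medium, 10% FBS | Schedule: 6 h compound exposure at 37 °C, 5% CO2 | Detection: Steady-Glo luciferase glow luminescence, 10 min after reagent addition | Read-out basis: Activation, % of tunicamycin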
UPR CHOP confirm: activators of apoptotic CHOP UPR arm, confirmation, cell-based, CHO-CHOP luciferase reporter, single concentration. shares compounds with UPR CHOP act. CHO-CHOP cells, CHOP-luciferase reporter luminescence; percent of tunicamycin response, DMSO as zero. activation, % at 10 µM. 1,000 tested, 64% active. AID 463112, 2010; in the data active = activation above about 33%;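 note: 0% = DMSO wells and 100% = tunicamycin 10 µg/mL wells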
The depositor's hits bear a star; . = no result shown.

SMILES	TLR4 MyD88 comp	TLR9-MyD88 inh	CHOP inh	UPR CHOP act	NOD2 RIPK2 PPI	UPR XBP1 act	UPR CHOP confirm
Cc1nnc(NC(=O)c2sc3ccccc3c2Cl)s1	-1.9	-4.8	48.9	0.9	-15.0	-1.8	.
CCCCC1Cc2[nH]c(=S)[nH]c(=O)c2C(c2cccc3ccccc23)O1 (configuration not stated)	.	.	.	.	3.7	.	.
Cc1cc(N2CCN(c3ccccc3)CC2)nc(-n2nc(C)cc2C)n1	-3.3	-1.9	-111.1	51.9*	6.6	13.3	3.9
COc1ccc(-c2cc(C(F)(F)F)nc(S(=O)(=O)CCCC(=O)Nc3cccc(O)c3)n2)cc1OC	11.9	.	-125.0	55.4*	-3.9	6.2	22.2
COC(=O)C1=C(C(=O)OC)SC2(S1)C(C(=O)OC)=C(C(=O)OC)SC1=C2c2cccc(C)c2NC1(C)C	-9.4	-2.4	50.2	40.5*	3.4	3.2	18.9
CCn1cc(CN2CCC(C(=O)Nc3ccc(Oc4ccccc4F)cc3)CC2)cn1	.	-0.6	.	.	12.2	.	.
CCOC(=O)N(C)c1c(CC)nc2c(OCc3ccc(Cl)cc3Cl)cccn12	.	.	.	.	-2.1	.	.
COc1ccc(C(=O)C(CN2CCOCC2)c2ccccc2)cc1 (configuration not stated)	7.1	-11.6	-42.4	45.7*	11.4	-2.1	35.5*
O=c1cc(NCc2ccc3c(c2)OCO3)[nH]c(=O)n1-c1ccc(Cl)cc1	-3.4	7.1	27.0	-0.2	0.9	0.3	.
O=[N+]([O-])c1ccc(C=Nc2ccc(Cl)c([N+](=O)[O-])c2)s1	-1.8	0.4	-25.4	60.6*	-1.9	-3.2	49.2*
CNCC(O)COc1cccc(OC)c1 (configuration not stated)	-11.3	-5.6	-25.0	0.0	-0.8	-0.6	.
Cc1nc(SCC(=O)O)c2oc3ccccc3c2n1	-22.1	-1.4	-6.8	-2.6	-9.7	-1.2	.
C/C(=N\N=C(/N)SC1CC(=O)N(c2ccc(Cl)cc2)C1=O)c1cccs1 (configuration not stated)	-9.5	1.9	68.7	1.5	-17.1	-0.3	.
CN(C)Cc1cc(C(F)(F)F)ccc1C(O)(c1ccccc1)c1ccccc1	.	2.7	.	.	-4.7	.	.
COc1cccc(-c2cc(CNC(=O)[C@H]3O[C@@H](n4ccc(=O)[nH]c4=O)[C@H](O)[C@@H]3O)no2)c1	.	.	.	.	1.1	.	.
O=C(CCN1C(=O)C2C3C=CC(C4CC34)C2C1=O)Oc1cccc2cccnc12 (configuration not stated)	-6.0	-7.2	47.7	71.9*	-4.7	9.5	60.2*
CC(=O)n1cc(C(C[N+](=O)[O-])SCCN)c2ccccc21 (configuration not stated)	17.1	-4.4	-0.7	138.4*	-0.7	5.5	-3.7
Cn1cc(/C=C2\SC(=O)NC2=S)c2ccccc21	3.8	-0.1	39.9	50.9*	-2.0	17.5	66.6*
Cc1[nH]c2ccccc2c1/C=N/Nc1nc2ccccc2[nH]1	.	.	-222.4	87.1*	-15.7	4.7	2.5
O=C(O)c1ccc(N=NNc2cccc([N+](=O)[O-])c2)cc1	2.1	-6.5	5.7	2.8	-2.2	0.3	.
CCc1nc2ccc(C(=O)NCCCN3CCCC3=O)cn2c1N(C)C(=O)COc1ccccc1	.	.	.	.	6.8	.	.
O=C(Cn1nnc(-c2ccc(Cl)cc2)n1)NC1CC2CCC1C2 (configuration not stated)	-0.4	-11.2	50.8	1.2	-3.9	-1.8	.
CCOC(=O)C1CCN(Cc2ccc(O)c3ncccc23)CC1	3.5	6.8	.	234.8*	4.4	5.9	142.3*
O=S(=O)(c1ccc(S(=O)(=O)N2CCCC3(CCCCC3)C2)cc1)N1CCCCC1	6.8	2.6	33.0	51.8*	-10.4	20.3	2.3
O=C(Nc1ccc(N2CCOCC2)cc1)c1ccc([N+](=O)[O-])o1	.	-4.3	.	56.9*	7.2	-0.4	61.4*
